ChEMBL document CHEMBL1123153, “Synthesis and antitumor and antiviral properties of 5-alkyl-2'-deoxyuridines, 3',5'-cyclic monophosphates, and neutral cyclic triesters” (1986)
≈ marks a conversion by molar mass, not a printed value.

Assays:
Type in all cases: functional
Human alphaherpesvirus 2 [1] = assay: Antiviral activity against Herpes Simplex Virus-2(196)
[2] = system: Vesicular stomatitis virus; assay: Antiviral activity against vesicular stomatitis virus
L1210 [3] = assay: Cytostatic activity against proliferation of L1210/0 cells; settings: Mus musculus, read-out: ID50 (the source's name)
How it was run: (§1)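 Murine leukemia L1210 cells: parental L1210/0 and L1210/BdUrd, a thymidine-kinase-deficient mutant selected from L1210/0 by growth in the presence of 260 µg/mL 5-bromo-2'-deoxyuridine. Value is the dose inhibiting tumor cell proliferation by 50% (ID50).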

Human alphaherpesvirus 1 [4] = assay: Antiviral activity against Herpes Simplex Virus-1(F)
Human alphaherpesvirus 1 [5] = assay: Antiviral activity against Herpes Simplex Virus-1 (McIntyre)
Raji [6] = assay: Cytostatic activity against proliferation of Raji/TK cells; settings: Homo sapiens, read-out: ID50 (the source's name)
L1210 [7] = assay: Cytostatic activity against proliferation of L1210/BdU cells; settings: Mus musculus, read-out: ID50 (the source's name); how it was run: as §1
Human alphaherpesvirus 2 [8] = assay: Antiviral activity against Herpes Simplex Virus-2(G)
Vaccinia virus = assay: Antiviral activity against vaccinia virus; settings: Orthopoxvirus vaccinia
Raji [9] = assay: Cytostatic activity against proliferation of Raji/0 cells; settings: Homo sapiens, read-out: ID50 (the source's name)
Human alphaherpesvirus 2 [10] = assay: Antiviral activity against Herpes Simplex Virus-2(Lyons)
Human alphaherpesvirus 1 [11] = assay: Antiviral activity against Herpes Simplex Virus-1(KOS)
L1210 [12] = assay: Compound was tested for Cytostatic activity against proliferation of L1210/0 cells (murine leukemia L1210 cell line); settings: Mus musculus, read-out: ID50 (the source's name); how it was run: as §1
Raji [13] = assay: Compound was tested for Cytostatic activity against proliferation of Raji/0 cells (human lymphoblast Raji cells line); settings: read-out: ID50 (the source's name)
L1210 [14] = assay: Compound was tested for Cytostatic activity against proliferation of L1210/BdU cells (thymidine kinase deficient L1210 cell line); settings: Mus musculus, read-out: ID50 (the source's name); how it was run: as §1
Raji [15] = assay: Compound was tested for Cytostatic activity against proliferation of Raji/TK cells (thymidine kinase deficient Raji cell line); settings: Homo sapiens, read-out: ID50 (the source's name)

| Compound | MIC50 (Human alphaherpesvirus 2 [1]) [µg/mL] | MIC50 [2] [µg/mL] | IC50 (L1210 [3]) [µg/mL] | MIC50 (Human alphaherpesvirus 1 [4]) [µg/mL] | MIC50 (Human alphaherpesvirus 1 [5]) [µg/mL] | IC50 (Raji [6]) [µg/mL] | IC50 (L1210 [7]) [µg/mL] | MIC50 (Human alphaherpesvirus 2 [8]) [µg/mL] | MIC50 (Vaccinia virus) [µg/mL] | IC50 (Raji [9]) [µg/mL] | MIC50 (Human alphaherpesvirus 2 [10]) [µg/mL] | MIC50 (Human alphaherpesvirus 1 [11]) [µg/mL] | IC50 (L1210 [12]) [µg/mL] | IC50 (Raji [13]) [µg/mL] | IC50 (L1210 [14]) [µg/mL] | IC50 (Raji [15]) [µg/mL] |
| --- | --- | --- | --- | --- | --- | --- | --- | --- | --- | --- | --- | --- | --- | --- | --- | --- |
| CCCc1cn([C@H]2C[C@H](O)[C@@H](CO)O2)c(=O)[nH]c1=O | 40 (≈ 148 µM) | > 200 | > 500 | 7 (≈ 25.9 µM) | 2 (≈ 7.4 µM) | > 500 | > 500 | 10 (≈ 37 µM) | 200 (≈ 740 µM) | > 500 | 7 (≈ 25.9 µM) | 2 (≈ 7.4 µM) | – | – | – | – |
| CCCCCCc1cn([C@H]2C[C@H](O)[C@@H](CO)O2)c(=O)[nH]c1=O | – | – | 172 (≈ 551 µM) | > 400 | 300 (≈ 960 µM) | 173 (≈ 554 µM) | 195 (≈ 624 µM) | 400 (≈ 1280 µM) | 300 (≈ 960 µM) | 151 (≈ 483 µM) | 300 (≈ 960 µM) | > 400 | – | – | – | – |
| CCCCCCc1cn([C@H]2C[C@@H]3OP(=O)(O)OC[C@H]3O2)c(=O)[nH]c1=O.N | > 400 | > 400 | > 500 | > 400 | > 400 | > 500 | > 500 | > 400 | > 400 | > 500 | 300 | > 400 | – | – | – | – |
| CCCCc1cn([C@H]2C[C@@H]3OP(=O)(O)OC[C@H]3O2)c(=O)[nH]c1=O.N | > 400 | > 400 | 28.4 | > 400 | > 400 | 165 | 33.5 | > 400 | 300 | 82 | 300 | > 400 | – | – | – | – |
| CCCCCc1cn([C@H]2C[C@@H]3OP(=O)(O)OC[C@H]3O2)c(=O)[nH]c1=O.N | > 400 | > 400 | > 500 | > 400 | > 400 | > 500 | > 500 | > 400 | > 400 | > 500 | > 400 | > 400 | – | – | – | – |
| CCCCc1cn([C@H]2C[C@H](O)[C@@H](CO)O2)c(=O)[nH]c1=O | > 400 | > 400 | > 500 | 70 (≈ 246 µM) | 20 (≈ 70.3 µM) | > 500 | > 500 | 150 (≈ 528 µM) | 300 (≈ 1060 µM) | > 500 | 20 (≈ 70.3 µM) | 20 (≈ 70.3 µM) | – | – | – | – |
| CCc1cn([C@H]2C[C@@H]3OP(=O)(O)OC[C@H]3O2)c(=O)[nH]c1=O.N | 150 | > 400 | 55 | 70 | 70 | > 500 | > 500 | 10 | 70 | 60 | 7 | 70 | – | – | – | – |
| CCCCCCCCc1cn([C@H]2C[C@@H]3OP(=O)(O)OC[C@H]3O2)c(=O)[nH]c1=O.N | > 200 | > 200 | 164 | > 200 | > 200 | 184 | 193 | > 200 | 20 | 165 | > 200 | > 200 | – | – | – | – |
| CCCCCc1cn([C@H]2C[C@H](O)[C@@H](CO)O2)c(=O)[nH]c1=O | > 400 | > 400 | 476 (≈ 1600 µM) | 10 (≈ 33.5 µM) | 40 (≈ 134 µM) | 328 (≈ 1100 µM) | 477 (≈ 1600 µM) | 70 (≈ 235 µM) | 300 (≈ 1010 µM) | 334 (≈ 1120 µM) | 70 (≈ 235 µM) | 20 (≈ 67 µM) | – | – | – | – |
| CC(C)c1cn([C@H]2C[C@@H]3OP(=O)(O)OC[C@H]3O2)c(=O)[nH]c1=O.N | > 200 | > 200 | > 500 | > 200 | > 200 | > 500 | > 500 | > 200 | > 200 | > 500 | > 200 | > 200 | – | – | – | – |
| CCCc1cn([C@H]2C[C@@H]3OP(=O)(O)OC[C@H]3O2)c(=O)[nH]c1=O.N | > 400 | > 400 | > 500 | 300 | 150 | > 500 | > 500 | 400 | > 400 | > 500 | 400 | 150 | – | – | – | – |
| CCCCCCCCc1cn([C@H]2C[C@H](O)[C@@H](CO)O2)c(=O)[nH]c1=O | > 100 | > 100 | 66 (≈ 194 µM) | > 100 | > 100 | 140 (≈ 411 µM) | 72 (≈ 212 µM) | 100 (≈ 294 µM) | 7 (≈ 20.6 µM) | 52 (≈ 153 µM) | 100 (≈ 294 µM) | > 100 | – | – | – | – |
| O=c1[nH]c(=O)n([C@H]2C[C@H](O)[C@@H](CO)O2)cc1/C=C/Br [BRIVUDINE] | 100 (≈ 300 µM) | > 400 | – | 0.02 (≈ 0.06 µM) | 0.02 (≈ 0.06 µM) | – | – | 1 (≈ 3 µM) | 2 (≈ 6 µM) | – | 1 (≈ 3 µM) | 0.02 (≈ 0.06 µM) | – | – | – | – |
| CCc1cn([C@H]2C[C@H](O)[C@@H](CO)O2)c(=O)[nH]c1=O [EDOXUDINE] | 2 (≈ 7.8 µM) | > 400 | 1.6 (≈ 6.24 µM) | 2 (≈ 7.8 µM) | 0.2 (≈ 0.78 µM) | > 500 | > 500 | 0.4 (≈ 1.56 µM) | 0.7 (≈ 2.73 µM) | 2.9 (≈ 11.3 µM) | 0.2 (≈ 0.78 µM) | 0.7 (≈ 2.73 µM) | – | – | – | – |
| CC(C)c1cn([C@H]2C[C@H](O)[C@@H](CO)O2)c(=O)[nH]c1=O [EPERVUDINE] | 400 (≈ 1480 µM) | > 400 | – | 2 (≈ 7.4 µM) | 1 (≈ 3.7 µM) | – | – | 40 (≈ 148 µM) | 300 (≈ 1110 µM) | – | 100 (≈ 370 µM) | 7 (≈ 25.9 µM) | > 500 | > 500 | > 500 | > 500 |
